Test results from ChEMBL document CHEMBL1145119, “Esters, retroesters, and a retroamide of palmitic acid: pool for the first selective inhibitors of N-palmitoylethanolamine-selective acid amidase” (J Med Chem, 2003).

How the values were obtained:
[1] = molecular target: T1, Fatty-acid amide hydrolase 1 (Rattus norvegicus) (UniProt P97612); test: Inhibition of fatty acid amide hydrolase (FAAH) from rat brain homogenates at 100 uM; format: tissue-based
T1 sequence (whole entry): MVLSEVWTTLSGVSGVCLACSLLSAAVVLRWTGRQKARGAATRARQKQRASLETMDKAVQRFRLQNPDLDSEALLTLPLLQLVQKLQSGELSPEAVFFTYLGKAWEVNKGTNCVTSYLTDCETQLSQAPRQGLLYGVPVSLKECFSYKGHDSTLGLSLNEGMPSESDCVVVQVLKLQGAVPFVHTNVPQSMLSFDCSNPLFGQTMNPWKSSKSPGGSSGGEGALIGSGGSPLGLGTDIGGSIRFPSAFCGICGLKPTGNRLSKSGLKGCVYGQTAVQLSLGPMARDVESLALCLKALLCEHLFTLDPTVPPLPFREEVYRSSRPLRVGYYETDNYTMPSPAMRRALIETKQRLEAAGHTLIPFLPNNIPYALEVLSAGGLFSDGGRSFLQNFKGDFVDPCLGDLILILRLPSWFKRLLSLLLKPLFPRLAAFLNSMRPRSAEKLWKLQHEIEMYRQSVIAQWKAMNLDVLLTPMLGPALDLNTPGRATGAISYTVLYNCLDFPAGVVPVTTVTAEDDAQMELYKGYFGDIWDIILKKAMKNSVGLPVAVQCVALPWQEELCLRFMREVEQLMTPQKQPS
Outline: (§1)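 Hydrolysis of [3H]-anandamide by rat brain homogenate was measured at assay pH 7.6. Compound was mostly tested over 0.5–100 μM, and percent inhibition is given at 10 and 100 μM. A value below 0 means activity remaining exceeded 100%.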

[2] = molecular target: T1, Fatty-acid amide hydrolase 1 (Rattus norvegicus); test: Inhibition of fatty acid amide hydrolase (FAAH) from rat brain homogenates at 10 uM; format: tissue-based; outline: as §1
[3] = molecular target: Cannabinoid receptor 2 (Homo sapiens) (UniProt P34972); test: Binding affinity against human CB2 receptor by using CHO-hCB2 transfected cell membrane [3H]WIN-55212-2 as radioligand at 10 uM
Outline: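 Membranes from CHO cells transfected with human CB2 were incubated with 1 nM [3H]-WIN55,212-2 and test compound at 10 μM. Nonspecific binding was defined with 10 μM HU-210. The value is percent inhibition of specific radioligand binding.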

[4] = molecular target: Cannabinoid receptor 1 (Homo sapiens) (UniProt P21554); test: Binding affinity against human Cannabinoid receptor 1 using CHO-hCB1 transfected cell membrane and [3H]CP-55940 as radioligand at 10 uM
Outline: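 Membranes from CHO cells transfected with human CB1 were incubated with 1 nM [3H]-CP55,940 and test compound at 10 μM. Nonspecific binding was defined with 10 μM HU-210. The value is percent inhibition of specific radioligand binding.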

[5] = molecular target: N-acylethanolamine-hydrolyzing acid amidase (Rattus norvegicus) (UniProt Q5KTC7); test: Inhibition of N-palmitoylethanolamine-selective acid amidase (NPAA) from rat lung homogenates at 100 uM
[6] = organism: Rattus norvegicus; test: Compound was tested for the inhibition of N-palmitoylethanolamine-selective acid amidase (NPAA) from rat lung homogenates at 100 uM
Outline: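 Enzyme (12 μg protein) was solubilized from the 12 000 × g pellet of rat lung homogenate. It was incubated with 100 μM [14C]-N-palmitoylethanolamine (10 000 cpm) and 100 μM compound for 30 min at 37 °C. Buffer was 50 mM citrate–sodium phosphate, pH 5.0, with 3 mM DTT and 0.1% Triton X-100. Radioactivity was read by imaging scan. The value is percent inhibition.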

[7] = test system: RBL-2H3; test: Compound was tested for the inhibition of [3H]anandamide Uptake in RBL-2H3 cells at 100 uM; format: functional; conditions: Rattus norvegicus
Outline: (§2)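 RBL-2H3 cells (passage 38) were preincubated with compound (10, 30 or 100 μM). They were then exposed to 2 μM [3H]-arachidonoyl-labeled anandamide for 8 min. Uptake was taken as accumulation in cell wells minus parallel cell-free wells. 200 μM AM404 served as positive control in every assay. The value is percent inhibition of uptake.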

[8] = test system: RBL-2H3; test: Compound was tested for the inhibition of [3H]anandamide Uptake in RBL-2H3 cells at 30 uM; format: functional; conditions: Rattus norvegicus; outline: as §2
[9] = molecular target: T1, Fatty-acid amide hydrolase 1 (Rattus norvegicus); test: Compound was tested for the inhibition of fatty acid amide hydrolase from rat brain homogenates at 10 uM in buffer A of pH 6 by using 10 uM [3H]ethanolamine-labeled anandamide as substrate
Outline: (§3)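 The rat brain homogenate FAAH assay used 10 μM [3H]-ethanolamine-labeled anandamide as substrate. Protein was 10 μg per assay at pH 6 and 3 μg at pH 9. Buffer A was 10 mM Tris-HCl and 1 mM EDTA with fatty acid-free BSA. Buffer B was 125 mM Tris, 1 mM EDTA, 0.2% glycerol, 0.02% Triton X-100 and 0.4 mM HEPES, without BSA. pH was adjusted with NaOH or HCl. Compounds were tested at 10, 30 and 100 μM. The value is percent inhibition.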

[10] = molecular target: T1, Fatty-acid amide hydrolase 1 (Rattus norvegicus); test: Compound was tested for the inhibition of fatty acid amide hydrolase from rat brain homogenates at 10 uM in buffer B of pH 9 by using 100 uM [3H]ethanolamine-labeled anandamide as substrate; format: tissue-based
[11] = test system: RBL-2H3; test: Compound was tested for the inhibition of [3H]anandamide Uptake in RBL-2H3 cells at 10 uM; format: functional; conditions: Rattus norvegicus; outline: as §2
[12] = molecular target: T1, Fatty-acid amide hydrolase 1 (Rattus norvegicus); test: Compound was tested for the inhibition of fatty acid amide hydrolase from rat brain homogenates at 10 uM in buffer B of pH 6 by using 100 uM [3H]ethanolamine-labeled anandamide as substrate; format: tissue-based
[13] = molecular target: T1, Fatty-acid amide hydrolase 1 (Rattus norvegicus); test: Compound was tested for the inhibition of fatty acid amide hydrolase from rat brain homogenates at 10 uM in buffer A of pH 9 by using 30 uM [3H]ethanolamine-labeled anandamide as substrate; format: tissue-based
[14] = molecular target: T1, Fatty-acid amide hydrolase 1 (Rattus norvegicus); test: Compound was tested for the inhibition of fatty acid amide hydrolase from rat brain homogenates at 10 uM in buffer A of pH 6 by using 100 uM [3H]ethanolamine-labeled anandamide as substrate; format: tissue-based
[15] = molecular target: T1, Fatty-acid amide hydrolase 1 (Rattus norvegicus); test: Compound was tested for the inhibition of fatty acid amide hydrolase from rat brain homogenates at 10 uM in buffer A of pH 9 by using 100 uM [3H]ethanolamine-labeled anandamide as substrate; format: tissue-based
[16] = molecular target: T1, Fatty-acid amide hydrolase 1 (Rattus norvegicus); test: Compound was tested for the inhibition of fatty acid amide hydrolase from rat brain homogenates at 10 uM in buffer A of pH 9 by using 10 uM [3H]ethanolamine-labeled anandamide as substrate; format: tissue-based; outline: as §3
[17] = molecular target: T1, Fatty-acid amide hydrolase 1 (Rattus norvegicus); test: Compound was tested for the inhibition of fatty acid amide hydrolase from rat brain homogenates at 10 uM in buffer B of pH 6 by using 10 uM [3H]ethanolamine-labeled anandamide as substrate; format: tissue-based; outline: as §3
[18] = molecular target: T1, Fatty-acid amide hydrolase 1 (Rattus norvegicus); test: Compound was tested for the inhibition of fatty acid amide hydrolase from rat brain homogenates at 10 uM in buffer B of pH 9 by using 10 uM [3H]ethanolamine-labeled anandamide as substrate; format: tissue-based; outline: as §3
[19] = molecular target: T1, Fatty-acid amide hydrolase 1 (Rattus norvegicus); test: Compound was tested for the inhibition of fatty acid amide hydrolase from rat brain homogenates at 10 uM in buffer A of pH 6 by using 30 uM [3H]ethanolamine-labeled anandamide as substrate; format: tissue-based

Chain of Cannabinoid receptor 2 (Homo sapiens) (P34972 whole entry): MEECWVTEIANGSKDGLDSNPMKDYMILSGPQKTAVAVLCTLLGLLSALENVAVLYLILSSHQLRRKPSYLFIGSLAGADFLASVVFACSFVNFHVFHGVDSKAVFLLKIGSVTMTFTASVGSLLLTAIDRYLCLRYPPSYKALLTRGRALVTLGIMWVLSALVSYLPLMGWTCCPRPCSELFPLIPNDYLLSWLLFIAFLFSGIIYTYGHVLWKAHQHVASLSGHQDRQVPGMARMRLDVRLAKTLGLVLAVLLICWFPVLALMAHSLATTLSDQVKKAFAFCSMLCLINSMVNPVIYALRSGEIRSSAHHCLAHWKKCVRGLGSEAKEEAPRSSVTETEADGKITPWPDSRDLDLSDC
Chain of Cannabinoid receptor 1 (Homo sapiens) (P21554 whole entry): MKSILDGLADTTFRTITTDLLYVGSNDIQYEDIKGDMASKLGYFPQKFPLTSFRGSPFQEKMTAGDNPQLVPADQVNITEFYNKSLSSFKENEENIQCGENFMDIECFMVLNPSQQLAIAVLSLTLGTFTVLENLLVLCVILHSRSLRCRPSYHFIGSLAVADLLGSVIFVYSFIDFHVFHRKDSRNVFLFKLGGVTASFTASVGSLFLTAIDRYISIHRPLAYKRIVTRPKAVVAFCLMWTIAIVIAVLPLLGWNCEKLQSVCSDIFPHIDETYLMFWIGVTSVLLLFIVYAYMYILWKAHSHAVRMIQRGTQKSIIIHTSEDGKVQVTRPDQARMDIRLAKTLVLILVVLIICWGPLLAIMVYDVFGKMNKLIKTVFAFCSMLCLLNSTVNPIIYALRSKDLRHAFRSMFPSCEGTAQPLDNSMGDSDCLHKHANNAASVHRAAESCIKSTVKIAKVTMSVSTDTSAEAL
Chain of N-acylethanolamine-hydrolyzing acid amidase (Rattus norvegicus) (Q5KTC7 whole entry, looked up): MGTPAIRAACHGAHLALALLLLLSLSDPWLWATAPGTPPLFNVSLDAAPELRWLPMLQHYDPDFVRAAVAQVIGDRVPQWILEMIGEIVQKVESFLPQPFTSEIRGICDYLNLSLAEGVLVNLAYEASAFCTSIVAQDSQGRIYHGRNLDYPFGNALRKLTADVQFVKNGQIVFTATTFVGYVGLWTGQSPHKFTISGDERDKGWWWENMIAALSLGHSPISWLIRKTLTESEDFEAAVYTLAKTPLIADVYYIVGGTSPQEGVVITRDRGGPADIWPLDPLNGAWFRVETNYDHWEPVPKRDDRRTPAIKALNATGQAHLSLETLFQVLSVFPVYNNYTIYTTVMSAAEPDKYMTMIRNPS

| Structure (SMILES) | inhibition [1] | inhibition [2] | inhibition [3] | inhibition [4] | inhibition [5] | inhibition [6] | inhibition at 100 µM [7] | inhibition at 30 µM [8] | inhibition [9] | inhibition [10] | inhibition at 10 µM [11] | inhibition [12] | inhibition [13] | inhibition [14] | inhibition [15] | inhibition [16] | inhibition [17] | inhibition [18] | inhibition [19] |
| --- | --- | --- | --- | --- | --- | --- | --- | --- | --- | --- | --- | --- | --- | --- | --- | --- | --- | --- | --- |
| CCCCCCCCCCCCCCCCOC(C)=O | < 0% | < 0% | 9% | 10% | 68% |  |  |  |  |  |  |  |  |  |  |  |  |  |  |
| CCCCCCCCCCCCCCCC(=O)OCc1ccccc1 | 24% | 6% | 5% | 5% | 50% |  |  |  |  |  |  |  |  |  |  |  |  |  |  |
| CCCCCCCCCCCCCCCC(=O)OCCCl | 45% | 27% | 6% | 14% | 55% |  |  |  |  |  |  |  |  |  |  |  |  |  |  |
| CCCCCCCCCCCCCCCC(=O)OC | 69% | 18% | 14% | 11% |  | 64% |  |  |  |  |  |  |  |  |  |  |  |  |  |
| CCCCCCCCCCCCCCCC(=O)NC1CCCCC1 | 11% | 8% | 8% | 34% | 23% |  |  |  |  |  |  |  |  |  |  |  |  |  |  |
| CCCCCCCCCCCCCCCC(=O)NC | 68% | 35% | 8% | 3% | 30% |  |  |  |  |  |  |  |  |  |  |  |  |  |  |
| CCCCCCCCCCCCCCCC(=O)OC(C)C | < 0% | < 0% | 0.5% | 8% | 44% |  |  |  |  |  |  |  |  |  |  |  |  |  |  |
| CCCCCCCCCCCCCCCNC(=O)CCO | 8% | < 0% | 3% | 4% | 77% |  | 28% | 13% | 8% | < 0% | 8% | 16% | 5% | 2% | 7% | 20% | 11% | 6% |  |
| CCCCCCCCCCCCCCCCOC(=O)CC [HEXADECYLPROPIONATE] | < 0% | < 0% | 2% | 12% | 71% |  | 15% | 12% | 2% | < 0% | 11% | < 0% | 21% | < 0% | 4% | 26% | 5% | < 0% | < 0% |
| CCCCCCCCCCCCCCCC(=O)OC(C)(C)C | < 0% | < 0% | 14% | 14% | 23% |  |  |  |  |  |  |  |  |  |  |  |  |  |  |
| CCCCCCCCCCCCCCCC(=O)OCCBr | 31% | 19% | 2% | 2% | 45% |  |  |  |  |  |  |  |  |  |  |  |  |  |  |
| CCCCCCCCCCCCCCCC(=O)NC(C)C | 52% | 30% | 12% | 25% | 25% |  |  |  |  |  |  |  |  |  |  |  |  |  |  |
| CCCCCCCCCCCCCCCC(=O)OC1CCCCC1 [CYCLOHEXYL PALMITATE] | 36% | 6% | 6% | 14% | 84% |  | 29% | 16% | 8% | 46% | 5% | 51% | 17% | 37% | 12% | 5% | 20% | 12% | 2% |
| CCCCCCCCCCCCCCCC(=O)NCCO | 68% | 49% | 14% | 24% | 34% |  |  |  |  |  |  |  |  |  |  |  |  |  |  |
| C=CCOC(=O)CCCCCCCCCCCCCCC | 36% | 16% | 1% | 2% | 48% |  |  |  |  |  |  |  |  |  |  |  |  |  |  |
